# Experimental data gathered from unrelated publications.
SMILES,assay,setting,chromatographic logD
CCOC(=O)C1=C(C)N/C(=C/c2cc(C)n(-c3ccc(SC(F)(F)F)cc3)c2C)C1=O,HPLC,pH 7.4,3.8
CCn1c(-c2nc3ccc(C(=O)N4CCCC(N)C4)cc3n2C)cc2ccccc21 (stereo not drawn),HPLC,pH 7.4,3
CCc1nnc(NC(=O)c2nc(-c3ccc(Cl)cc3)n3c2CCCCC3)s1,,pH 7.4,6.8
COc1cc(Cl)c(C(=O)N[C@@H](CN[C@H]2CC[C@@H](N)CC2)Cc2ccc(C#N)cc2)cc1-c1ccc(CN[C@H](C)c2ccc(C)cc2)o1,HPLC,pH 7.5,2.9
"CO[C@H](C(=O)N1Cc2c(-c3ccc(C(=O)N4CCCc5ccccc54)cc3)cnn2C[C@H]1C(C)C)c1cnn(C)c1 (single isomer, unassigned)",HPLC,pH 7.4,4.2
CCOC(=O)C1=C(C)N/C(=C/c2cc(C)n(-c3ccc(SC)cc3)c2C)C1=O,HPLC,pH 7.4,3.3
Cc1n[nH]c(CC(=O)N2Cc3c(-c4ccc(C(=O)N5CCCc6ccccc65)cc4)cnn3C[C@H]2C)n1,HPLC,pH 7.4,2.7
CC1=C(C(N)=O)C(=O)/C(=C\c2cc(C)n(-c3ccccc3C(F)(F)F)c2C)N1,HPLC,pH 7.4,2.8
CC1=C(C#N)[C@@H](c2ccc(C#N)cc2S(C)(=O)=O)N(C)C(=O)N1c1cccc(C(F)(F)F)c1,HPLC,pH 7.5,3
CC1=C(C(=O)O)C(=O)/C(=C\c2cc(C)n(-c3ccccc3C(F)(F)F)c2C)N1,HPLC,pH 7.4,3.2
CC1=C(C#N)[C@@H](c2ccc(C#N)cc2C(F)(F)F)NC(=O)N1c1cccc(C(F)(F)F)c1,HPLC,pH 7.5,3.2
"CO[C@H](C(=O)N1Cc2c(-c3ccc(C(=O)N4CCCc5ccccc54)cn3)cnn2C[C@H]1C(C)C)c1cnn(C)c1 (single isomer, unassigned)",HPLC,pH 7.4,3.1
CCn1cnnc1C1CCN(C(=O)c2cn3ccc(C)cc3n2)CC1,,pH 7.4,1.2
CCOC(=O)C1=C(C)N/C(=C/c2cc(C)n(-c3ccncc3)c2C)C1=O,HPLC,pH 7.4,1.9
CCn1c(-c2nc3cc(C(=O)N4CCC[C@@H](N)C4)cc(OC)c3n2C)cc2cccnc21,HPLC,pH 7.4,2.4
C[C@H](C(=O)N1Cc2c(-c3ccc(C(=O)N4CCCc5ccccc54)cc3)cnn2C[C@H]1C)c1ccccc1,HPLC,pH 7.4,5.2
O=C(Nc1ccc2c(c1)B(O)OC2)Nc1ccc(F)c(C(F)(F)F)c1,HPLC,pH 7.4,2.5
Nc1cccc2c1CN(C1CCC(=O)NC1=O)C2=O (stereo not drawn),HPLC,pH 7.4,-0.4
CC1=C(C(=O)OC(C)(C)C)C(=O)/C(=C\c2cc(C)n(-c3ccccc3C(F)(F)F)c2C)N1,HPLC,pH 7.4,3.8
CC(=O)Nc1nc(-c2c(F)cccc2F)cs1,,pH 7.4,3.7
CC(C)(C)C1=CC(=NNc2ccc([N+](=O)[O-])cc2[N+](=O)[O-])C=C(C(C)(C)C)C1=O,HPLC,pH 7.4,> 5.3
